Measured values from ChEMBL document CHEMBL6153049, “Functionalized regioisomers of the natural product phenazines myxin and iodinin as potent inhibitors of Mycobacterium tuberculosis and human acute myeloid leukemia cells” (Eur J Med Chem, 2025).

How the values were obtained:
[1] = Cytotoxicity against rat H9c2 cells assessed as inhibition of cell viability measured after 24 hrs by WST-1 assay; assay type: toxicity, cell-based
Method in brief: (§1)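 NRK and H9c2 seeded at 5000 cells/well in DMEM with 10 % FBS, 0.2 mM L-glutamine, penicillin/streptomycin. Compounds dissolved in DMSO; 24 h exposure. Viability read by WST-1. Hoechst 33342 nuclear morphology was checked after fixation. IC50 from four-parameter regression of WST-1 signal. Cells were mycoplasma-tested.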

[2] = system: Mycobacterium tuberculosis; experiment: Antimycobacterial activity against drug-sensitive Mycobacterium tuberculosis H37Rv assessed as bacterial growth inhibition measured after 1 week by MABA assay; assay type: functional, organism-based; conditions: 168 h
Method in brief: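 Colonies grown on 7H10+OADC agar at 37 °C, then to mid-log in 7H9+OADC; about 4×10^5 CFU/mL inoculated into 7H9 with escalating compound concentrations. Incubated 37 °C for 1 week, then resazurin (0.6 mM in PBS) mixed 8:5 with 20 % Tween 80 was added and incubated overnight at 37 °C. Fluorescent resorufin read-out gave IC50.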

[3] = Cytotoxicity against rat NRK cells assessed as inhibition of cell viability measured after 24 hrs by WST-1 assay; assay type: toxicity, cell-based; method in brief: as §1
MOLM-13 = experiment: Cytotoxicity against human MOLM-13 cells assessed as inhibition of cell viability measured after 24 hrs by WST-1 assay; assay type: functional, cell-based; conditions: MOLM-13, 24 h
Method in brief: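 MOLM-13 seeded at 30,000 cells/well in RPMI with 10 % FBS, 0.2 mM L-glutamine, penicillin/streptomycin. Compounds dissolved in DMSO; 24 h exposure. Viability read by WST-1. Nuclear morphology checked with Hoechst 33342 after formaldehyde fixation. IC50 from four-parameter regression of WST-1 signal. Cells were mycoplasma-tested.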

Compound | IC50 at 24 h [1] | IC50 [2] | IC50 at 24 h [3] | IC50 (MOLM-13)
[O-][n+]1c2cccc(O)c2[n+]([O-])c2cccc(O)c21 | > 50 µM | 0.17 µM | > 50 µM | 2 µM
COc1cccc2c1[n+]([O-])c1cccc(O)c1[n+]2[O-] | 46 µM | 0.014 µM | 77 µM | 1.4 µM
[O-][n+]1c2ccccc2[n+]([O-])c2c(O)cccc21 | > 100 µM | 0.26 µM | 79 µM | 11 µM
COc1cc2c(cc1O)[n+]([O-])c1ccccc1[n+]2[O-] | – | 11.1 µM | – | > 100 µM
CC(=O)Oc1cc(OC(C)=O)c2c(c1)[n+]([O-])c1ccccc1[n+]2[O-] | – | 5 µM | – | 35 µM
CCOCOc1cc(OC)c2c(c1)[n+]([O-])c1ccccc1[n+]2[O-] | > 25 µM | 0.06 µM | > 25 µM | 5.1 µM
[O-][n+]1c2ccccc2[n+]([O-])c2c(O)cc(O)cc21 | – | 0.56 µM | – | 11 µM
CCOC(=O)COc1cc(OCC(=O)OCC)c2c(c1)[n+]([O-])c1ccccc1[n+]2[O-] | > 200 µM | 2.88 µM | > 200 µM | 2 µM
COc1cc(O)c2c(c1)[n+]([O-])c1ccccc1[n+]2[O-] | 81 µM | 0.05 µM | 38 µM | 3.8 µM
CCOC(=O)COc1cc(O)c2c(c1)[n+]([O-])c1ccccc1[n+]2[O-] | 89 µM | 0.17 µM | 194 µM | 5.7 µM
CCOC(=O)COc1cc(OC)c2c(c1)[n+]([O-])c1ccccc1[n+]2[O-] | – | 0.25 µM | – | 10 µM
CC(=O)Oc1cc(O)c2c(c1)[n+]([O-])c1ccccc1[n+]2[O-] | – | 0.85 µM | – | 16 µM
COc1cc(O)cc2c1[n+]([O-])c1ccccc1[n+]2[O-] | > 200 µM | 1.91 µM | > 100 µM | > 100 µM
CCOc1cc(O)c2c(c1)[n+]([O-])c1ccccc1[n+]2[O-] | 103 µM | 0.04 µM | 87 µM | 2 µM
COc1cccc2c1[n+]([O-])c1ccccc1[n+]2[O-] | 12 µM | 0.04 µM | 32 µM | 1.4 µM
COc1cc(OC(C)=O)c2c(c1)[n+]([O-])c1ccccc1[n+]2[O-] | 55 µM | 0.08 µM | 36 µM | 6.5 µM
CCOC(=O)COc1cc(OC)cc2c1[n+]([O-])c1ccccc1[n+]2[O-] | 19 µM | 2.41 µM | 14 µM | 1.4 µM
CCOCOc1cc(O)c2c(c1)[n+]([O-])c1ccccc1[n+]2[O-] | > 25 µM | 0.02 µM | > 25 µM | 3.8 µM
COc1cc(OC)c2c(c1)[n+]([O-])c1ccccc1[n+]2[O-] | 108 µM | 0.12 µM | 46 µM | 6 µM
COCOc1cc(O)c2c(c1)[n+]([O-])c1ccccc1[n+]2[O-] | > 50 µM | 0.11 µM | > 100 µM | 5.2 µM
[O-][n+]1c2ccccc2[n+]([O-])c2cc(O)c(O)cc21 | – | > 50 µM | – | > 50 µM
